{"data": "Measured values of several laboratories", "target": "SRSF protein kinase 2 (SRPK2, Homo sapiens, UniProt P78362)", "note": "Protocols differ between the studies behind these lines."}
{"SMILES": "Nc1ncc2c(n1)-c1c([nH]c3ccc(C#CC4CC4)cc13)CCCC2", "effect on": "binding", "method": "competition with immobilised ligand", "tested at": "1 µM", "remaining binding": "82%"}
{"SMILES": "C[C@@H]1CN(c2cc(-c3nn(C)c4ccc(OC5(C)CC5)cc34)ncn2)C[C@H](C)O1", "effect on": "cell-free assay", "method": "competition with immobilised ligand", "tested at": "1 µM", "remaining binding": "88%"}
{"SMILES": "C=CC(=O)N1CCC(C(=O)NCC(=O)N2CCN(c3nc(-c4cnc(N)nc4C(F)F)nc(N4CCOCC4)n3)CC2)CC1", "effect on": "binding", "method": "competition with immobilised ligand", "tested at": "1 µM", "remaining binding": "100%"}
{"SMILES": "COc1cnc(Nc2cccc(S(N)(=O)=O)c2)nc1N1CCN(c2ccccc2)C(=O)C1", "effect on": "binding", "method": "competition with immobilised ligand", "tested at": "1 µM", "remaining binding": "89%"}
{"SMILES": "O=C(c1ccc(Nc2ncc(Cl)c(-c3cc4ccccc4s3)n2)cc1)N1CCC(N2CCCC2)CC1", "effect on": "binding", "method": "competition with immobilised ligand", "tested at": "1 µM", "remaining binding": "99%"}
{"SMILES": "c1cncc(-c2cccc(Nc3nccc(NC4CCCCC4)n3)c2)c1", "effect on": "binding", "method": "competition with immobilised ligand", "tested at": "10 µM", "remaining binding": "100%"}
{"SMILES": "CS(=O)(=O)N1CCCC(NC(=O)[C@H](CCC2CCCCC2)NC(=O)c2ccc(CNC(=O)c3cnc4ccccn34)cc2)C1 (stereo partly drawn)", "effect on": "cell-free assay", "method": "competition with immobilised ligand", "tested at": "0.1 µM", "remaining binding": "83%"}
{"SMILES": "F[C@@H]1CCN(c2nccc(-c3cnn4ncccc34)n2)C1", "effect on": "binding", "tested at": "1 µM", "remaining binding": "80%"}
{"SMILES": "C[C@@H](c1ccc(-n2cnc3c(N)ncnc32)cc1)N1CCc2nn(C)c(Cc3ccccc3)c2C1=O", "effect on": "binding", "method": "competition with immobilised ligand", "tested at": "0.1 µM", "remaining binding": "83%"}
{"SMILES": "O=C(N1CCS(=O)(=O)CC1)N1C[C@H](c2ccc(OC(F)(F)F)cc2)C[C@H](c2nc(C3CC3)no2)C1", "effect on": "cell-free assay", "method": "competition with immobilised ligand", "tested at": "1 µM", "remaining binding": "100%"}
{"SMILES": "CN(CCCC(F)(F)F)c1nccc(-c2cnn3ncccc23)n1", "effect on": "binding", "tested at": "1 µM", "remaining binding": "100%"}
{"SMILES": "Cc1nc(N2CC[C@@H](O)C2)ncc1-c1cc(C(F)(F)F)cc2[nH]ncc12", "effect on": "binding", "method": "competition with immobilised ligand", "tested at": "1 µM", "remaining binding": "100%"}
{"SMILES": "Cc1cnn2ncc(-c3ccnc(N(C)C)n3)c2c1", "effect on": "binding", "tested at": "1 µM", "remaining binding": "100%"}
{"SMILES": "N#Cc1ccc(Nc2ccc3[nH]c(=O)[nH]c3c2)c(Cl)c1", "effect on": "cell-free assay", "method": "competition with immobilised ligand", "tested at": "1 µM", "remaining binding": "100%"}
{"SMILES": "O=C(Nc1c[nH]nc1C(=O)NC1CCNCC1)c1cc(F)cc(F)c1", "effect on": "binding", "method": "competition with immobilised ligand", "tested at": "1 µM", "remaining binding": "85%"}
{"SMILES": "CN(C)c1nccc(-c2cnc3ncccn23)n1", "effect on": "binding", "tested at": "1 µM", "remaining binding": "100%"}
{"SMILES": "O=C(c1ccc(Nc2nccc(-c3cc4ccccc4s3)n2)cc1)N1CCC(N2CCCC2)CC1", "effect on": "binding", "method": "competition with immobilised ligand", "tested at": "1 µM", "remaining binding": "92%"}
{"SMILES": "C[C@@H]1CCN(c2nccc(-c3cnn4ncccc34)n2)C1", "effect on": "binding", "tested at": "1 µM", "remaining binding": "100%"}
{"SMILES": "O=C(NCCCN1CCOCC1)c1ccc(Nc2nccc(-c3cc4ccccc4s3)n2)cc1", "effect on": "binding", "method": "competition with immobilised ligand", "tested at": "1 µM", "remaining binding": "99%"}
{"SMILES": "N[C@@H]1CCN(c2nccc(-c3cnn4ncccc34)n2)C1", "effect on": "binding", "tested at": "1 µM", "remaining binding": "100%"}
{"SMILES": "CN(C)C(=O)Cn1cc(-c2nc(C3(c4ccc(-c5cnc(N)nc5)cc4)CC3)no2)cn1", "effect on": "cell-free assay", "method": "competition with immobilised ligand", "tested at": "1 µM", "remaining binding": "91%"}
